An excerpt weighted towards active compounds, which were near 2.2% of everything screened.
ASAP1 inh – inhibitors of human ASAP1 ArfGAP activity. Q9ULH1. ASAP1-stimulated ARF1 GTP hydrolysis, GDP FP detection. inhibition, % at 16.5 µM. 0.19% of 360,000 active; in the data active = inhibition above about 25%;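 note: 0% = vehicle with enzyme and substrate and 100% = no enzyme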
Target sequence (Q9ULH1 325-724 limits assumed): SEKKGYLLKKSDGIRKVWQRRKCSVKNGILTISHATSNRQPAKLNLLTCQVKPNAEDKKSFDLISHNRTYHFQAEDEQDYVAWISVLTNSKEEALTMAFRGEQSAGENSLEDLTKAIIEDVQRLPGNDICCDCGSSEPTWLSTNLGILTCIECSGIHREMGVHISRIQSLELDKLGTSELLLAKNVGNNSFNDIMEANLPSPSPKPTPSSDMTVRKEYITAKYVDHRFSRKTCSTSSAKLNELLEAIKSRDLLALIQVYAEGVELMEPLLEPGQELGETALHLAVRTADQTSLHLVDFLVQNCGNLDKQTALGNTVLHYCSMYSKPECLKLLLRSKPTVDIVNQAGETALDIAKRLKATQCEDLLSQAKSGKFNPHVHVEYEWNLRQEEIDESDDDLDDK
ARFGAP1 inh – inhibits rat ARF GTPase activating protein 1 | AID 651572 | Q62848 | 0.26% of 360,000 active | inhibition, % at 16.5 µM | Arfgap1-stimulated ARF1 GTP hydrolysis, GDP FP detection;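 active = inhibition above a per-plate limit, mean inhibition of low control wells plus 3 SD, cut at about 25% in these data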;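 note: 0% = DMSO wells with enzyme and 100% = wells lacking Arfgap1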
Target sequence (Q62848 1-136 limits assumed): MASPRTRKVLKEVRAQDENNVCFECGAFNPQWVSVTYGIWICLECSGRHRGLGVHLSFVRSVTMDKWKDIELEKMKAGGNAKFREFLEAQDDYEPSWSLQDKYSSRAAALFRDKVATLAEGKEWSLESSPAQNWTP
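Assay system: Rat Arfgap1 GAP domain (His6, aa 1-136), purified enzyme | Buffer or medium: HEPES 25 mM pH 7.5, NaCl 150 mM, MgCl2, DTT | Schedule: GTP hydrolysis reaction 2 h at 25 °C | Signal: FP of antibody-bound GDP Alexa 633 tracer, ex 620/em 688 nm | Measure: Percent inhibition of Arfgap1-stimulated GTP hydrolysis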
NadD inh – inhibitors of Staphylococcus aureus NadD; purified NadD enzyme, colorimetric absorbance read-out; AID 602399; 0.78% of 360,000 active; inhibition, % at 20 µM; in the data active = inhibition above about 26%
rCAG binder – binds r(CAG) RNA repeats. r(CAG) RNA repeat, TO-PRO-1 dye displacement fluorescence. inhibition, % at 3 µM. 1.3% of 370,000 active. AID 651821;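 active = inhibition above the plate cutoff, the mean of all test compounds on that plate plus 3 SD, cut at about 35% in these data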;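 note: 0% = DMSO alone and 100% = 100 µM mitoxantrone as full dye displacement; higher means more dye released from RNA so lower well fluorescence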
rCAG binder conf – r(CAG) RNA repeat binding, confirmation; shares compounds with rCAG binder; TO-PRO-1 dye displacement fluorescence; inhibition, % at 3 µM; 70% of 4,300 active; AID 652065;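 active = inhibition above a per-plate cutoff, the mean inhibition of sample wells plus 3 SD, cut at about 35% in these data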;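 note: loss of TO-PRO-1 fluorescence as compound displaces dye from 1x1 AA loop RNA; 0% = DMSO only wells and 100% = 100 µM mitoxantrone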
DNA CAG counter – DNA CAG dye complex inhibition counter-screen. 94% of 4,300 active. shares compounds with rCAG binder. d(CAG) DNA oligo TO-PRO-1 dye displacement, fluorescence. inhibition, % at 3 µM;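 active = inhibition above its plate's cutoff, the mean test-well inhibition plus 3 SD, cut at about 4.8% in these data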;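 note: 0% = DNA dye mix with DMSO and 100% = 100 µM mitoxantrone; hits displace the dye from DNA and so lower well fluorescence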
Starred values were filed as active, the others as inactive.

`Cc1nc2ccc(NC(=O)c3ccc(F)cc3Cl)cc2c(=O)[nH]1` gave rCAG binder 3.
`O=C(O)CCc1ccc(-c2ccccc2)n1NC(=O)c1sc2ccccc2c1Cl` gave ASAP1 inh -12, ARFGAP1 inh -4, NadD inh 3, rCAG binder 57*, rCAG binder conf 32 and DNA CAG counter 11*.
For CS(=O)(=O)N[C@@H]1C[C@@H]2O[C@H](CO)CC[C@@H]2O[C@@H]1CCc1ccc(/C=C/c2ccccc2)cc1 the results were rCAG binder 3.
Screening O=C(NNC(=S)NC(=O)c1ccccc1[N+](=O)[O-])c1ccccc1O returned ASAP1 inh 9, ARFGAP1 inh 6, NadD inh 8 and rCAG binder 2.
`O=C(COC(=O)c1ccc(Sc2ncn[nH]2)c([N+](=O)[O-])c1)Nc1ccc(Cl)cc1` gave rCAG binder 20.
Screening Cc1cc(Cl)ccc1OCC(=O)Nc1ccccc1NS(=O)(=O)c1cccs1 returned ASAP1 inh 4, ARFGAP1 inh -11, NadD inh -6, rCAG binder 42*, rCAG binder conf 51* and DNA CAG counter 11*.
`O=C1CS/C(=N/N=C/c2ccccc2OS(=O)(=O)c2ccccc2)N1` gave ASAP1 inh 0, ARFGAP1 inh -1, NadD inh -1 and rCAG binder 27.
For O=C(O)CCN1C(=O)/C(=C\c2cccc(Oc3ccccc3)c2)SC1=S the results were ASAP1 inh -23, ARFGAP1 inh -17, NadD inh 17, rCAG binder 62*, rCAG binder conf 78* and DNA CAG counter 35*.
`CCCC[C@H]1C2CC(OC(=O)Nc3cccc(F)c3)C(C2)[C@H]2CCCCN21` (stereo partly drawn) gave rCAG binder -2.
CC(=O)C1=C(O)C(=Cc2ccccc2)OC1=O was read as ASAP1 inh -11, ARFGAP1 inh 16, NadD inh -3, rCAG binder 36*, rCAG binder conf 19 and DNA CAG counter 6.6*.
For O=C(CCc1c[nH]c2ccccc12)NC(Cc1ccccc1)C(=O)O (stereo not drawn) the results were ASAP1 inh -9, ARFGAP1 inh 14, NadD inh -4, rCAG binder 36*, rCAG binder conf 4 and DNA CAG counter 1.
`Cc1ccc(S(=O)(=O)N2CCN(C(=O)COC(=O)CCCOc3ccccc3)CC2)c(C)c1` gave ASAP1 inh 2, ARFGAP1 inh 3, NadD inh -6 and rCAG binder 5.
`O=c1[nH]c2cc(S(=O)(=O)CCO)ccc2o1` gave ASAP1 inh -6, ARFGAP1 inh 5, NadD inh -4, rCAG binder 36*, rCAG binder conf 2 and DNA CAG counter 1.
Cc1ccc(S(=O)(=O)N2[C@@H](c3ccc(Br)cc3)C(C(=O)O)=CC[C@H]2c2ccc(C(C)C)cc2)cc1 was read as ASAP1 inh 1, ARFGAP1 inh 7, NadD inh 23 and rCAG binder 10.
`Cc1cc(NC(=O)c2ccc(C)c([N+](=O)[O-])c2)no1` gave ASAP1 inh 0, ARFGAP1 inh 8, NadD inh 1 and rCAG binder 5.
Screening Cc1sc2nc(SCC(=O)N3CCOCC3)[nH]c(=O)c2c1-c1ccccc1 returned ASAP1 inh 5, ARFGAP1 inh -1, NadD inh 4 and rCAG binder 3.
For O=C(NC1CCCCC1)C1c2ccccc2OCC(=O)N1Cc1cccnc1 (stereo not drawn) the results were ASAP1 inh 3, ARFGAP1 inh 7, NadD inh -1 and rCAG binder 3.
O=C(CSc1nnc(-c2ccccn2)n1-c1ccccc1)Nc1ccc(OCc2ccccc2)cc1 was read as rCAG binder 11.
For COc1ccc2c(c1)c(=O)oc1cc(OC(C(=O)O)c3ccccc3)ccc12 (stereo not drawn) the results were ASAP1 inh -1, ARFGAP1 inh -6, NadD inh -1, rCAG binder 52*, rCAG binder conf 41* and DNA CAG counter 10*.
COc1ccc(S(=O)(=O)Nc2cc3c(C(C)=O)c(C)oc3c3ccccc23)cc1 was read as ASAP1 inh 2, ARFGAP1 inh -5, NadD inh -1 and rCAG binder 4.
Screening COc1ccc(S(=O)(=O)C(C#N)c2nc3ccccc3nc2N2CCCC(C)C2)cc1 (stereo not drawn) returned ASAP1 inh -3, ARFGAP1 inh 2, NadD inh 3, rCAG binder 68*, rCAG binder conf 68* and DNA CAG counter 35*.
Screening CCCC[C@@H]1C=C(C(=O)O)[C@H](c2ccc3c(c2)OCO3)N1S(=O)(=O)c1ccc(C)cc1 returned ASAP1 inh 3, ARFGAP1 inh -17, NadD inh 6, rCAG binder 45*, rCAG binder conf 39* and DNA CAG counter 11*.
For Oc1cc(O)cc(C=Cc2ccc(O)c(O)c2)c1 the results were ASAP1 inh 5, ARFGAP1 inh -5, rCAG binder 38*, rCAG binder conf 29 and DNA CAG counter 15*.
For C[C@H](CO)N1C[C@H](C)[C@H](CN(C)Cc2ccc(C(=O)O)cc2)OCc2ccccc2-c2c(n(C)c3ccccc23)C1=O the results were ASAP1 inh 1, ARFGAP1 inh -6, NadD inh 10, rCAG binder 48*, rCAG binder conf 50* and DNA CAG counter 14*.
Screening COc1ccc(CSc2nnc(SCc3ccccc3)s2)cc1 returned rCAG binder 0.
For CC1(C(=O)O)CCCN1C(=O)c1cccc(C(F)(F)F)c1 (stereo not drawn) the results were ASAP1 inh 6, ARFGAP1 inh 13, NadD inh -1 and rCAG binder 2.
Screening CCn1c(SCC(=O)NN=Cc2cc(OC)ccc2OC)nnc1-c1ccc(OC)cc1 returned rCAG binder 0.
`O=C(O)c1cccc(S(=O)(=O)N2CCCC(c3nc4c(nnn4Cc4ccccc4Cl)c(=O)[nH]3)C2)c1` (stereo not drawn) gave ASAP1 inh -3, ARFGAP1 inh -11, NadD inh -3, rCAG binder 43*, rCAG binder conf 30 and DNA CAG counter 9.3*.
Screening Cc1ccc(Cn2c(C3CCCN3c3nc(-c4ccc(F)cc4)cs3)nc3cc(C(F)(F)F)ccc32)cc1 (stereo not drawn) returned ASAP1 inh 5, ARFGAP1 inh 7, NadD inh 8 and rCAG binder 9.
`Nc1c(C(=O)Nc2ccccc2F)sc2nc(-c3ccco3)ccc12` gave ASAP1 inh 5, ARFGAP1 inh -5, NadD inh 13, rCAG binder 55*, rCAG binder conf 73* and DNA CAG counter 35*.
`O=[N+]([O-])c1ccc(N/N=C/c2c[nH]c3ccccc23)cc1` gave ASAP1 inh 10, ARFGAP1 inh 15, NadD inh 2, rCAG binder 56*, rCAG binder conf 26 and DNA CAG counter 20*.

Screening data: PubChem, several laboratories
